Experiments:
Type in all cases: functional
[1] = system: Mus musculus; assay: Tested for 60-day survivors after administration at 125 mg/kg orally in M5076 mouse reticulum cell sarcoma; conditions: route oral
How it was run: (§1)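 Female BD2F1 mice were implanted s.c. with 1 × 10^6 M5076 cells and dosed orally on days 1, 4, 7, 10, 13 and 16. Vehicle was saline or 5% DMA in 0.5% CMC. Groups had six mice (three at 400 mg/kg), with nine untreated controls. The number of mice alive at 60 days was counted.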

[2] = system: Mus musculus; assay: Tested for 60-day survivors after administration at 250 mg/kg orally in M5076 mouse reticulum cell sarcoma; conditions: route oral; how it was run: as §1
[3] = system: Mus musculus; assay: Tested for 60-day survivors after administration at 500 mg/kg orally in M5076 mouse reticulum cell sarcoma; conditions: route oral; how it was run: as §1
[4] = system: Mus musculus; assay: Percent treated was determined after administration at 250 mg/kg orally; conditions: route oral
How it was run: (§2)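 Female BDF₁ mice bearing subcutaneous M5076 (10⁶ cells, axillary). Oral dosing in saline or 5% DMA/0.5% CMC on days 1, 4, 7, 10, 13 and 16. Groups of six (three at 400 mg/kg), nine untreated controls. T/C (%) = median survival day of treated/median survival day of untreated controls × 100; 60-day survivors also recorded.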

[5] = system: Mus musculus; assay: Percent treated was determined after administration at 500 mg/kg orally; conditions: route oral; how it was run: as §2
[6] = system: Mus musculus; assay: Percent treated was determined after administration at 62.5 mg/kg orally; conditions: route oral; how it was run: as §2
[7] = system: Mus musculus; assay: Percent treated was determined after administration at 750 mg/kg orally; conditions: route oral; how it was run: as §2
[8] = system: Mus musculus; assay: Tested for 60-day survivors after administration at 62.5 mg/kg orally in M5076 mouse reticulum cell sarcoma; conditions: route oral; how it was run: as §1
[9] = system: Mus musculus; assay: Tested for 60-day survivors after administration at 750 mg/kg orally in M5076 mouse reticulum cell sarcoma; conditions: route oral; how it was run: as §1
[10] = system: Mus musculus; assay: Percent inhibition against M5076 mouse reticulum cell sarcoma after administration at 125 mg/kg orally on day 20; conditions: M5076, 480 h, route oral
How it was run: (§3)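 M5076 cells (10⁶ viable, counted by Trypan blue exclusion) implanted subcutaneously into the axillary region of female BDF₁ mice. Drug given orally on days 1, 4, 7, 10, 13 and 16 after inoculation, in saline or in 5% dimethylacetamide/0.5% carboxymethyl cellulose. Six mice per group (three at 400 mg/kg); untreated controls, nine mice. Tumor volume = 0.5 × length × width²; inhibition (%) = (1 − Vt/Vc) × 100 on day 20.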

[11] = system: Mus musculus; assay: Percent inhibition against M5076 mouse reticulum cell sarcoma after administration at 250 mg/kg orally on day 20; conditions: M5076, 480 h, route oral; how it was run: as §3
[12] = system: Mus musculus; assay: Percent inhibition against M5076 mouse reticulum cell sarcoma after administration at 62.5 mg/kg orally on day 20; conditions: M5076, 480 h, route oral; how it was run: as §3
[13] = system: Mus musculus; assay: Percent inhibition against M5076 mouse reticulum cell sarcoma after administration at 750 mg/kg orally on day 20; conditions: M5076, 480 h, route oral; how it was run: as §3
[14] = system: Mus musculus; assay: Weight change in M5076 mouse reticulum cell sarcoma after administration at 500 mg/kg orally; conditions: route oral
How it was run: (§4)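 Female BDF₁ mice with subcutaneous axillary M5076 (10⁶ cells), oral dosing on days 1, 4, 7, 10, 13 and 16 in saline or 5% DMA/0.5% CMC. Body weight change (g) = mean weight on day 20 minus mean weight on day 1.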

[15] = system: Mus musculus; assay: Weight change in M5076 mouse reticulum cell sarcoma after administration at 62.5 mg/kg orally; conditions: route oral; how it was run: as §4
[16] = system: Mus musculus; assay: Weight change in M5076 mouse reticulum cell sarcoma after administration at 750 mg/kg orally; conditions: route oral; how it was run: as §4
[17] = system: Mus musculus; assay: Percent treated was determined after administration at 125 mg/kg orally; conditions: route oral; how it was run: as §2
[18] = system: Mus musculus; assay: Weight change in M5076 mouse reticulum cell sarcoma after administration at 125 mg/kg orally; conditions: route oral; how it was run: as §4
[19] = system: Mus musculus; assay: Weight change in M5076 mouse reticulum cell sarcoma after administration at 250 mg/kg orally; conditions: route oral; how it was run: as §4
[20] = system: Mus musculus; assay: Percent inhibition against M5076 mouse reticulum cell sarcoma after administration at 500 mg/kg orally on day 20; conditions: M5076, 480 h, route oral; how it was run: as §3

What does the source list for `C[C@H]1O[C@@H](n2cc(F)c(=O)[nH]c2=O)[C@H](O)[C@@H]1O` [DOXIFLURIDINE]?
Survivors [1]: 0; Survivors [2]: 0; Survivors [3]: 0; T/C [4]: 86%; T/C [5]: 104%; T/C [6]: 88%; T/C [7]: 92%; Survivors [8]: 0; Survivors [9]: 0; inhibition in vivo at 125 mg/kg [10]: 18%; inhibition in vivo at 250 mg/kg [11]: 15%; inhibition in vivo at 62.5 mg/kg [12]: 8%; inhibition in vivo at 750 mg/kg [13]: 50%; Weight change [14]: 2.5 g; Weight change [15]: 2.8 g; Weight change [16]: 0.8 g; T/C [17]: 98%; Weight change [18]: 1.8 g; Weight change [19]: 2 g; inhibition in vivo at 500 mg/kg [20]: 19%

From ChEMBL document CHEMBL1126568, “Nucleosides and nucleotides. 122. 2'-C-cyano-2'-deoxy-1-beta-D-arabinofuranosylcytosine and its derivatives. A new class of nucleoside with a broad antitumor spectrum” (J Med Chem, 1993)
